This is an account of results in ChEMBL document CHEMBL1124055, “Analogues of [(triethylsilyl)ethynyl]estradiol as potential antifertility agents” (1988).

Assay type in all cases: functional
The species entered for test [1] is Rattus norvegicus. The test is described as follows: Oral estrogenic potency (E) relative to ethynylestradiol (EE) in rats. An outline of the steps: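 Rats given compound orally by gavage once daily for 3 consecutive days; vehicle-only control; 10 animals/group. Autopsy 24 h after last dose; uteri excised, cleaned, blotted and weighed to nearest 0.2 mg. Regression lines for standard (ethynylestradiol) and test compound constructed and compared to derive relative potency.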

Test [2] is filed under the species Rattus norvegicus. As to the kind of experiment: Oral antifertility potency (A) relative to ethynylestradiol (EE) in rats. Summed up: (§1)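 Mated cycling adult female rats (cohabited with males on proestrus night; sperm in vaginal washings) dosed orally by gavage in sesame oil once daily for 7 consecutive days; vehicle control; 10 rats/group. Killed about day 8; uteri examined for presence and condition of conceptuses. Potency from comparison with regression line of standard ethynylestradiol.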

The species entered for test [3] is Rattus norvegicus. As to the kind of experiment: Oral antifertility potency (A) relative to ethynylestradiol (EE) in rats. An outline of the steps: as §1

Structures are written as SMILES. Where only a bound is given, the exact number is not on record here.

As to `C#C[C@]1(O)CCC2C3C=Cc4cc(O)ccc4C3CCC21C` (stereo partly drawn), the Potency was determined as 2% in the test filed under Rattus norvegicus [1] and 20% in the test filed under Rattus norvegicus [2].

With `C#C[C@]1(O)CCC2c3ccc4cc(O)ccc4c3CCC21C` (stereo partly drawn), the Potency in the test filed under Rattus norvegicus [1] was 0.6%; in the test filed under Rattus norvegicus [2] it was 10%.

On to `CC[Si](C#C[C@]1(O)CCC2=C3C=Cc4cc(O)ccc4C3CCC21C)(CC)CC` (stereo partly drawn), for which the values for the Potency in the test listed under Rattus norvegicus [1] and in the test filed under Rattus norvegicus [2] were 1% and 66%, respectively.

With `C#C[C@]1(O)CC[C@H]2[C@@H]3CCc4cc(O)ccc4[C@H]3[C@@H](O)C[C@@]21C`, the Potency in the test listed under Rattus norvegicus [1] was found to be 0.8%; in the test filed under Rattus norvegicus [2], 200%.

Consider `C#C[C@]1(O)CC[C@H]2[C@@H]3CCc4ccccc4[C@H]3CC[C@@]21C`, for which the Potency in the test listed under Rattus norvegicus [1] is 31%; in the test listed under Rattus norvegicus [2], 33%.

`C#C[C@]1(O)CC[C@H]2[C@@H]3[C@H](O)Cc4cc(O)ccc4[C@H]3CC[C@@]21C`: the figures for the Potency in the test filed under Rattus norvegicus [1] and in the test filed under Rattus norvegicus [2] were 0.1% and 66%, respectively.

As to `C#C[C@]1(O)CC[C@H]2[C@@H]3CCc4cc(O)c(CN(CCC)CCC)cc4[C@H]3CC[C@@]21C`, the Potency in the test filed under Rattus norvegicus [3] is over 2 mg/kg/day; in the test listed under Rattus norvegicus [1] it was 1.3%.

Regarding `CC[Si](C#C[C@]1(O)CC[C@H]2[C@@H]3C[C@H](O)c4cc(O)ccc4[C@H]3CC[C@@]21C)(CC)CC`, the results for the Potency in the test listed under Rattus norvegicus [1] and in the test listed under Rattus norvegicus [2] were 38% and 300%, respectively.

Turning to `C#C[C@]1(O)CC[C@H]2[C@@H]3CCc4cc(O)c(OC)cc4[C@H]3CC[C@@]21C`, the Potency in the test filed under Rattus norvegicus [3] is over 2 mg/kg/day; in the test listed under Rattus norvegicus [1], 0.3%.

As to `CCCN(CCC)Cc1cc2c(cc1O)CC[C@@H]1[C@@H]2CC[C@@]2(C)[C@H]1CC[C@@]2(O)C#C[Si](CC)(CC)CC`, the Potency in the test filed under Rattus norvegicus [3] is over 1 mg/kg/day; in the test listed under Rattus norvegicus [1], 0.3%.

In the case of `CC[Si](C#C[C@]1(O)CC[C@H]2[C@@H]3CCc4ccccc4[C@H]3CC[C@@]21C)(CC)CC`, the Potency stood at 13% in the test filed under Rattus norvegicus [1] and 100% in the test filed under Rattus norvegicus [2].

Consider `CC[Si](C#C[C@]1(O)C(C)C[C@H]2[C@@H]3CCc4cc(O)ccc4[C@H]3CC[C@@]21C)(CC)CC` (stereo partly drawn), for which the Potency in the test listed under Rattus norvegicus [3] is over 0.8 mg/kg/day; in the test filed under Rattus norvegicus [1], 0.2%.

With `CC[Si](C#C[C@]1(O)CC[C@H]2[C@@H]3CCc4cc(OC)ccc4[C@H]3CC[C@@]21C)(CC)CC`, the Potency is over 2 mg/kg/day in the test listed under Rattus norvegicus [3] and 1.8% in the test filed under Rattus norvegicus [1].

`C=CCc1c(O)ccc2c1CC[C@@H]1[C@@H]2CC[C@@]2(C)[C@H]1CC[C@@]2(O)C#C[Si](CC)(CC)CC`: the Potency was over 3 mg/kg/day in the test listed under Rattus norvegicus [3] and 0% in the test filed under Rattus norvegicus [1].

Consider `CC[Si](C#C[C@]1(O)CC[C@H]2[C@@H]3[C@H](O)Cc4cc(O)ccc4[C@H]3CC[C@@]21C)(CC)CC`, for which the values for the Potency in the test listed under Rattus norvegicus [1] and in the test filed under Rattus norvegicus [2] were 0.3% and 20%, respectively.

With `C#C[C@]1(O)CC[C@H]2[C@@H]3C[C@@H](C)c4cc(O)ccc4[C@H]3CC[C@@]21C`, the Potency in the test listed under Rattus norvegicus [3] was over 0.5 mg/kg/day; in the test listed under Rattus norvegicus [1], 1.8%.

With `C#C[C@]1(O)CC[C@H]2[C@@H]3[C@H](O)[C@H](O)c4cc(O)ccc4[C@H]3CC[C@@]21C`, the results for the Potency in the test filed under Rattus norvegicus [3] and in the test listed under Rattus norvegicus [1] were over 0.5 mg/kg/day and 0.3%, respectively.

For `C#C[C@]1(O)CC[C@H]2[C@@H]3CCc4cc(O)c(C)cc4[C@H]3CC[C@@]21C`, the Potency in the test listed under Rattus norvegicus [1] came out at 5.5%; in the test filed under Rattus norvegicus [2], 40%.

As to `C#C[C@]1(O)CC[C@H]2[C@@H]3C[C@H](O)c4cc(O)ccc4[C@H]3CC[C@@]21C`, the Potency in the test listed under Rattus norvegicus [3] was over 0.2 mg/kg/day; in the test filed under Rattus norvegicus [1], 16%.

On to `CC[Si](C#C[C@]1(O)CC[C@H]2[C@@H]3[C@H](O)[C@H](O)c4cc(O)ccc4[C@H]3CC[C@@]21C)(CC)CC`, for which the figures for the Potency in the test filed under Rattus norvegicus [3] and in the test filed under Rattus norvegicus [1] were over 0.5 mg/kg/day and 0.6%, respectively.

`CC[Si](C#C[C@]1(O)CC[C@H]2[C@@H]3CCc4cc(O)ccc4[C@H]3[C@@H](O)C[C@@]21C)(CC)CC`: the Potency in the test filed under Rattus norvegicus [1] amounted to 14.4%; in the test listed under Rattus norvegicus [2], 64%.

Turning to `C#C[C@]1(O)CC(OC)[C@H]2[C@@H]3CCc4cc(OC)ccc4[C@H]3CC[C@@]21C` (stereo partly drawn), the Potency in the test filed under Rattus norvegicus [1] stood at 0.8%; in the test listed under Rattus norvegicus [2], 10%.

In the case of `CC[Si](C#C[C@]1(O)CC[C@H]2[C@@H]3C[C@@H](O)c4cc(O)ccc4[C@H]3CC[C@@]21C)(CC)CC`, the Potency in the test listed under Rattus norvegicus [1] was 16%; in the test listed under Rattus norvegicus [2] it was 40%.

As for `CC[Si](C#C[C@]1(O)CC[C@H]2[C@@H]3C[C@@H](C)c4cc(O)ccc4[C@H]3CC[C@@]21C)(CC)CC`, the Potency worked out at 0.2% in the test filed under Rattus norvegicus [1] and 7.5% in the test filed under Rattus norvegicus [2].

As to `C#C[C@]1(O)C(C)C[C@H]2[C@@H]3CCc4cc(O)ccc4[C@H]3CC[C@@]21C` (stereo partly drawn), the figures for the Potency in the test filed under Rattus norvegicus [3] and in the test filed under Rattus norvegicus [1] were over 2 mg/kg/day and 0.5%, respectively.

Turning to `CC[Si](C#C[C@]1(O)CC[C@H]2[C@@H]3CCc4cc(O)c(OC)cc4[C@H]3CC[C@@]21C)(CC)CC`, the Potency in the test filed under Rattus norvegicus [3] is over 2.8 mg/kg/day; in the test filed under Rattus norvegicus [1], 0.06%.

For the compound `CC[Si](C#C[C@]1(O)CC[C@H]2[C@@H]3CCc4cc(O)ccc4[C@H]3CC[C@@]21C)(CC)CC`, the figures for the Potency in the test listed under Rattus norvegicus [1] and in the test filed under Rattus norvegicus [2] were 37% and 600%, respectively.

`C#C[C@]1(O)CC[C@H]2[C@@H]3CCc4c(ccc(O)c4CC=C)[C@H]3CC[C@@]21C`: the Potency is over 2 mg/kg/day in the test listed under Rattus norvegicus [3] and 0.1% in the test filed under Rattus norvegicus [1].

As to `CC[Si](C#C[C@]1(O)CC(OC)[C@H]2[C@@H]3CCc4cc(OC)ccc4[C@H]3CC[C@@]21C)(CC)CC` (stereo partly drawn), the Potency is over 0.2 mg/kg/day in the test filed under Rattus norvegicus [3] and 3% in the test listed under Rattus norvegicus [1].

For `CC[Si](C#C[C@]1(O)CC[C@H]2[C@@H]3CCc4cc(O)c(C)cc4[C@H]3CC[C@@]21C)(CC)CC`, the Potency in the test listed under Rattus norvegicus [1] was 2.2%; in the test listed under Rattus norvegicus [2], 40%.

`CC[Si](C#C[C@]1(O)CCC2C3C=Cc4cc(O)ccc4C3CCC21C)(CC)CC` (stereo partly drawn): the figures for the Potency in the test filed under Rattus norvegicus [1] and in the test listed under Rattus norvegicus [2] were 2% and 200%, respectively.

On to `CC[Si](C#C[C@]1(O)CCCC2C3CCc4cc(O)ccc4C3CCC21C)(CC)CC` (stereo partly drawn), for which the figures for the Potency in the test listed under Rattus norvegicus [3] and in the test listed under Rattus norvegicus [1] were over 2 mg/kg/day and 0.1%, respectively.

In the case of `C#C[C@]1(O)CC[C@H]2[C@@H]3CCc4cc(O)ccc4[C@H]3CC[C@@]21C` [ETHINYL ESTRADIOL], the Potency in the test listed under Rattus norvegicus [1] and in the test filed under Rattus norvegicus [2] was 100% throughout.

Turning to `C#C[C@]1(O)CC[C@H]2[C@@H]3CCc4cc(OC)ccc4[C@H]3CC[C@@]21C` [MESTRANOL], the Potency in the test listed under Rattus norvegicus [3] is over 2 mg/kg/day; in the test listed under Rattus norvegicus [1], 0.3%.
